Bioassay records from PubChem.
This is a sample that favours compounds with a hit; in the whole collection about 2.1% have one here.
m5-HT2A agonist: mouse Htr2a agonists via beta-arrestin recruitment, primary screen, cell-based, luminescence; activation, % at 7.6 µM; 5-hydroxytryptamine receptor 2A (Mus musculus), P35363; 0.66% of 360,000 active; CHO-K1 mHTR2A beta-arrestin complementation; percent of 30 µM serotonin response; AID 624169, 2012;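 active means activation above a run cutoff, the mean activation of all tested compounds plus 3 SD, cut at about 14% in these data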;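 further: 0% = plate median of compound wells and 100% = 30 µM serotonin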
APJ antagonist: antagonists of human apelin receptor APJ, primary screen, CHO-K1 cells, beta-arrestin complementation, luminescence; P35414; inhibition, % at 20 µM; AID 2521, 2010; 0.32% of 330,000 active;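 active means inhibition above about 40% at 20 µM, limit read from the data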;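 further: cells challenged with 10 nM apelin-13 agonist together with compound; plate controls were apelin-13 plus DMSO wells for no effect and DMSO wells lacking apelin-13 for full effect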
Target sequence (P35414 whole entry, looked up): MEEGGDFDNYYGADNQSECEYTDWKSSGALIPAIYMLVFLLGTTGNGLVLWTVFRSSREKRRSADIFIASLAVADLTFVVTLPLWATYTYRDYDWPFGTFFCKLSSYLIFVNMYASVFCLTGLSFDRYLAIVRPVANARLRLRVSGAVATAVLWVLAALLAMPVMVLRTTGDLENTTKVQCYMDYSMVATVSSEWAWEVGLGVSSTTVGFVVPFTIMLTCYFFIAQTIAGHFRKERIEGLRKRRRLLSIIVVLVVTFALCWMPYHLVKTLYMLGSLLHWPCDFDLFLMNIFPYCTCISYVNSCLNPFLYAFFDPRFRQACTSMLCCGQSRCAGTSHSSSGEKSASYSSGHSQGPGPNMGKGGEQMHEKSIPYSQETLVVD
CXCR6 inh: CXCR6 receptor inhibitors, primary screen, cell-based, beta-arrestin, luminescence, CHO-K1 PathHunter, 1536-well; inhibition, % at 20 µM; 0.36% of 360,000 active; AID 602244, 2012; in the data active means inhibition above about 34%, passing the limit was not always enough;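 further: antagonist mode with CXCL16 agonist at 10 nM final; 0% = 10 nM CXCL16 with DMSO and 100% = unstimulated wells without agonist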
EBI2 block: EBI2 receptor antagonists, beta-arrestin recruitment, primary screen, cell-based, luminescence, 7a,25-OHC stimulation, uHTS; G-protein coupled receptor 183 (Homo sapiens), P32249; inhibition, % at 5 µM; 7a,25-OHC stimulated; 0.81% of 360,000 active; in the data active means inhibition above about 38%;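 further: enzyme fragment complementation signal reports receptor beta-arrestin coupling in cells; 0% = agonist plus DMSO wells and 100% = wells without agonist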
CCR6 antag: CCR6 receptor antagonists, primary screen, cell-based, CHO-K1, luminescence, beta-arrestin, uHTS | C-C chemokine receptor type 6 (Homo sapiens), P51684 | inhibition, % at 20 µM | 0.49% of 340,000 active | CHO-K1 CCR6 PathHunter beta-arrestin, CCL20-stimulated;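 active means compounds whose inhibition of the agonist-driven luminescence signal at 20 µM reaches about 50%, limit read from the data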;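 further: cells stimulated with CCL20 at 14 nM final; plate controls were DMSO with CCL20 for no effect and DMSO without agonist for full effect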
APJ ag: agonists of human apelin receptor APJ, primary screen, CHO-K1 cells, PathHunter beta-arrestin, luminescence. 0% DMSO wells, 100% apelin. activation, % at 20 µM. 0.11% of 330,000 active. AID 2520, 2010;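 active means activation more than six SD over the plate average, tested at 20 µM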;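 further: 0% = DMSO alone and 100% = apelin-13 at 10 nM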
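Material: engineered CHO-K1 APJ arrestin reporter cells; amount: 1000 CHO-K1 reporter cells seeded per well; incubation: compound stimulation 90 min at 25 °C, detection 60 min; signal: luminescent beta-gal fragment complementation, chemiluminescent substrate; read-out basis: APJ agonist activity; controls: DMSO-only wells as negative, 10 nM Apelin-13 as positive control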
OPRM1 ag: OPRM1 agonists via beta-arrestin recruitment, confirmation, counter-screen for mouse HTR2A agonist project, cell-based, luminescence, single concentration. activation, % at 9.3 µM. AID 624380, 2012. U2OS OPRM1 beta-arrestin PathHunter; DMSO 0%, DAMGO 9.3 µM 100%. shares compounds with m5-HT2A agonist. 5.3% of 2,300 active;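 active means mean activation above the mean of DMSO-only wells plus 3 SD, cut at about 0.5% in these data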
m5-HT2A ag conf: mouse HTR2A agonists, beta-arrestin recruitment, confirmation, cell-based, luminescence, CHO-K1 PathHunter, triplicate. 19% of 2,300 active. shares compounds with m5-HT2A agonist. DMSO 0%, 30 µM serotonin 100%. AID 624381, 2012. activation, % at 7.6 µM;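 active means mean activation across triplicates above the hit threshold derived in the original primary screen, cut at about 15% in these data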
Numbers without * were called inactive.

What do the screens show for `CNc1cccnc1C=NNC(N)=S`?
m5-HT2A agonist: 15*; CXCR6 inh: -18; EBI2 block: -6; CCR6 antag: 2; OPRM1 ag: -1; m5-HT2A ag conf: -3

Results for Cc1cccc(NC(=O)c2cnc3ccccn3c2=O)c1 ?
m5-HT2A agonist: 26*; APJ antagonist: 9; CXCR6 inh: 4; EBI2 block: 0; CCR6 antag: 19; APJ ag: 0; OPRM1 ag: -1; m5-HT2A ag conf: -1

How did CCOc1cc(-c2c(C)c(C)nc(N)c2C#N)ccc1O do in these assays?
m5-HT2A agonist: 15*; APJ antagonist: -16; CXCR6 inh: -8; EBI2 block: 9; CCR6 antag: -20; APJ ag: -1; OPRM1 ag: 0; m5-HT2A ag conf: 24*

Results for CC1(C(=O)NS(=O)(=O)c2cccs2)CCN1C(=O)CC1CC1 (configuration not stated) ?
m5-HT2A agonist: 3; CXCR6 inh: -8; EBI2 block: 0

How did CCOc1ccc(CN(C)CC(=O)Nc2ccccc2C(=O)NC2CC2)cc1 do in these assays?
m5-HT2A agonist: -8; APJ antagonist: 34; CXCR6 inh: -8; EBI2 block: -6; CCR6 antag: -2; APJ ag: 5

How did CCC(=O)N1CCCC(C)(C(=O)Nc2ccc(C)c(C)c2)C1 (configuration not stated) do in these assays?
m5-HT2A agonist: 17*; CXCR6 inh: -1; EBI2 block: -1; OPRM1 ag: 0; m5-HT2A ag conf: -1

What do the screens show for `CC(Sc1ccc(Cl)cc1)C(=O)Nc1ccc2c(c1)OCO2` (configuration not stated)?
m5-HT2A agonist: -4; APJ antagonist: 14; CXCR6 inh: -13; EBI2 block: 12; CCR6 antag: 1; APJ ag: -4

Results for CCOC(=O)[C@]12CCCC=C1N(Cc1ccc(Cl)cc1Cl)C(=O)[C@H](CC(=O)NCc1ccc(OC)c(OC)c1)C2 ?
m5-HT2A agonist: 5; CXCR6 inh: 16; EBI2 block: 3

How did COc1ccc(S(=O)(=O)N2CCC(C(=O)N(CC(C)C)C3CCS(=O)(=O)C3)CC2)cc1OC (configuration not stated) do in these assays?
m5-HT2A agonist: 4; APJ antagonist: 5; CXCR6 inh: 0; EBI2 block: -6; CCR6 antag: 4; APJ ag: 5

What do the screens show for `Cc1ccc(SCc2cc(=O)[nH]c(N3CCN(Cc4ccccc4)CC3)n2)cc1`?
m5-HT2A agonist: 18*; APJ antagonist: 6; CXCR6 inh: -2; EBI2 block: -4; CCR6 antag: -1; APJ ag: -1; OPRM1 ag: -1; m5-HT2A ag conf: 12

Results for COc1ccc(CNC(=O)CCCn2nc(C)n3ccnc3c2=O)cc1 ?
m5-HT2A agonist: 25*; APJ antagonist: -3; CXCR6 inh: -7; EBI2 block: -3; CCR6 antag: 8; APJ ag: 2; OPRM1 ag: -1; m5-HT2A ag conf: -3

Results for COc1ccc(-c2c3c(nc4sc5c(=O)[nH]c(C)nc5c24)CCC3)cc1 ?
m5-HT2A agonist: 2; APJ antagonist: 6; CXCR6 inh: 5; EBI2 block: 3; CCR6 antag: -4; APJ ag: -2

How did Cc1cccc(CN2CCN(c3ccccn3)CC2)c1 do in these assays?
m5-HT2A agonist: 32*; APJ antagonist: -17; CXCR6 inh: 7; EBI2 block: 6; CCR6 antag: -3; APJ ag: -2; OPRM1 ag: -1; m5-HT2A ag conf: 92*

How did O=C(/C=C/c1ccccc1[N+](=O)[O-])N1CCN(c2ccccc2F)CC1 do in these assays?
m5-HT2A agonist: -8; APJ antagonist: -20; CXCR6 inh: -3; EBI2 block: -4; CCR6 antag: -4; APJ ag: -5

Results for O=C1NC(=Nc2cccnc2)S/C1=C/c1ccc(F)cc1 ?
m5-HT2A agonist: 4; APJ antagonist: -8; CXCR6 inh: -2; EBI2 block: 0; CCR6 antag: 8; APJ ag: 0

What do the screens show for `CCOc1ccccc1NC(=O)CCN1CCN(S(=O)(=O)c2ccc(Br)cc2)CC1`?
m5-HT2A agonist: 17*; APJ antagonist: 19; CXCR6 inh: -5; EBI2 block: -4; CCR6 antag: 7; APJ ag: -5; OPRM1 ag: 0; m5-HT2A ag conf: 1

Results for Cc1cccc(CN2CCN(C3CN(Cc4ccc(F)cc4)S(=O)(=O)C3)CC2)c1 (configuration not stated) ?
m5-HT2A agonist: 18*; CXCR6 inh: -3; EBI2 block: -4; OPRM1 ag: -1; m5-HT2A ag conf: 1

How did COc1cccc(CN2CCN(C(=O)c3ccco3)CC2)c1 do in these assays?
m5-HT2A agonist: 37*; APJ antagonist: 6; CXCR6 inh: -5; EBI2 block: -13; CCR6 antag: -10; APJ ag: -4; OPRM1 ag: -1; m5-HT2A ag conf: 109*

Results for CC(C)C(=O)Nc1ccc(C(=O)NNC(=S)NC(=O)c2ccco2)cc1 ?
m5-HT2A agonist: 15*; APJ antagonist: 17; CXCR6 inh: 6; EBI2 block: 1; CCR6 antag: 25; APJ ag: -3; OPRM1 ag: -1; m5-HT2A ag conf: 2

What do the screens show for `O=C(NCc1ccncc1)c1ccc(S(=O)(=O)Nc2ccccc2)cc1`?
m5-HT2A agonist: 15*; APJ antagonist: 21; CXCR6 inh: -18; EBI2 block: -12; CCR6 antag: 20; APJ ag: -3; OPRM1 ag: 0; m5-HT2A ag conf: -5
